≈ marks a conversion by molar mass, not a printed value. Calls of active or inactive are those of the source. The rule behind the calls is not given here. A value given as a limit tells only on which side of the number the result lay.

The results in this text go back to ChEMBL document CHEMBL1150376, “Antitumor agents 260. New desmosdumotin B analogues with improved in vitro anticancer activity” (2008).

Common to all, as to type: functional
In experiment [1] the test system is KB. Nature of the experiment: Cytotoxicity against human KB cells by sulforhodamine B assay. The following applies: read-out: ED50 (the source's name). The method, boiled down:
(§1)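 Cells grown in RPMI-1640 with 25 mM HEPES, 0.25% sodium bicarbonate, 10% FBS and 100 µg/mL kanamycin. Freshly trypsinized cells were seeded at 1500-7500 per well, and compounds were added from DMSO-diluted stock. After 3 days, attached cells were fixed with cold 50% TCA, stained with 0.4% SRB, and read at 562 nm. ED50 is the mean of ≥3 independent determinations.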
Background: In SRB staining, fixed cells bind dye roughly in proportion to their protein.

Experiment [2] is described as follows: Cytotoxicity against human KB-VIN cells by sulforhodamine B assay. Conditions: KBVIN, read-out: ED50 (the source's name). The procedure, abridged: as §1
Experiment [3] can be described thus: Selectivity index, ratio of ED50 for human KB cells to ED50 for vincristine-resistant human KB-VIN cells. The procedure, abridged: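 The ratio uses ED50 values from the 3-day SRB assay run in parallel on KB and vincristine-resistant KB-VIN cells. For each line, ED50 is the concentration giving 50% reduction in 562 nm absorbance relative to untreated cells, averaged over ≥3 independent determinations.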

Another experiment relates to A549. The experiment in a line: Cytotoxicity against human A549 cells by sulforhodamine B assay. Conditions: for EC50: read-out: ED50 (the source's name). The procedure, abridged:
as §1

For the next experiment, the system named is MCF7. The experiment in a line: Cytotoxicity against human MCF7 cells by sulforhodamine B assay. Conditions: read-out: ED50 (the source's name). The method, boiled down: as §1
Another experiment concerns HCT-8. Nature of the experiment: Cytotoxicity against human HCT8 cells by sulforhodamine B assay. The following applies: for EC50: read-out: ED50 (the source's name). The method, boiled down:
as §1

In the next experiment the test system is PC-3. The experiment in a line: Cytotoxicity against human PC3 cells by sulforhodamine B assay. The following applies: for EC50: read-out: ED50 (the source's name). The procedure, abridged:
as §1

The subject of experiment [4] is KB. The experiment in a line: Cytotoxicity against human KB cells at 20 ug/mL by sulforhodamine B assay.

In the case of `COC1=CC(O)=C2C(=O)C=C(c3ccccc3)OC2C1(C)C` (configuration not stated), the EC50 (in the experiment with KB [1]; in experiment [2]) was 1.8 µg/mL (≈ 6.03 µM) throughout. Further, in experiment [3], the “Ratio ED50” value is listed as 1.

With `CCC1=C(O)c2c(oc(-c3cccc4ccccc34)cc2=O)C(CC)(CC)C1=O` [2-(NAPHTHALEN-1-YL)-6,8,8-TRIETHYL DESMOSDUMOTIN B], the EC50 in the experiment on KB [1] is 0.6 µg/mL (≈ 1.54 µM); in experiment [2], 0.3 µg/mL (≈ 0.772 µM); in the experiment with A549, 0.6 µg/mL (≈ 1.54 µM); in the experiment on MCF7, 0.2 µg/mL (≈ 0.515 µM); with HCT-8, 0.4 µg/mL (≈ 1.03 µM); in the experiment on PC-3 it was 0.4 µg/mL (≈ 1.03 µM). The “Ratio ED50” value in experiment [3] came out at 2.

Take `CCc1ccc(-c2cc(=O)c3c(o2)C(C)(C)C(=O)C(C)=C3O)cc1` [4-ETHYL DESMOSDUMOTIN B]: the EC50 with KB [1] was 20 µg/mL (≈ 61.7 µM); in experiment [2] it was 1.54 µg/mL (≈ 4.75 µM). Moreover, the “Ratio ED50” value in experiment [3] is given as 13.

Turning to `CCC1=C(O)c2c(oc(-c3ccccc3)cc2=O)C(C)(C)C1=O` [6-ETHYL-8,8-DIMETHYL DESMOSDUMOTIN B], the EC50 in the experiment on KB [1] was over 20 µg/mL; in experiment [2], 0.6 µg/mL (≈ 1.93 µM). Besides, in experiment [3], the “Ratio ED50” value is listed as over 33.

On to `CC1=C(O)c2c(oc(-c3cccc4ccccc34)cc2=O)C(C)(C)C1=O` [2-(NAPHTHALEN-1-YL)DESMOSDUMOTIN B], for which the EC50 in the experiment with KB [1] came out at 0.51 µg/mL (≈ 1.47 µM); in experiment [2] it was 0.16 µg/mL (≈ 0.462 µM); in the experiment on A549, 0.6 µg/mL (≈ 1.73 µM); in the experiment on MCF7, 0.6 µg/mL (≈ 1.73 µM); in the experiment with HCT-8, 0.4 µg/mL (≈ 1.15 µM); in the experiment on PC-3, 0.5 µg/mL (≈ 1.44 µM). Also, in experiment [3], the “Ratio ED50” value is on record as 3.2.

Consider `CCC1=C(O)c2c(occ(-c3ccccc3)c2=O)C(CC)(CC)C1=O`, for which the EC50 in the experiment on KB [1] is 16 µg/mL (≈ 47.3 µM); in experiment [2] it was 3.5 µg/mL (≈ 10.3 µM); in the experiment on A549, 18 µg/mL (≈ 53.2 µM); with MCF7, 10 µg/mL (≈ 29.6 µM); in the experiment on HCT-8 it was 12 µg/mL (≈ 35.5 µM); with PC-3, over 20 µg/mL. In experiment [3], the “Ratio ED50” value was 4.6.

As to `CCC1=C(O)c2c(oc(-c3ccc(C)cc3)cc2=O)C(CC)(CC)C1=O` [6,8,8-TRIETHYL-4-METHYL DESMOSDUMOTIN B], the EC50 in the experiment on KB [1] is 13.8 µg/mL (≈ 39.2 µM); in experiment [2] it was 0.03 µg/mL (≈ 0.0851 µM); in the experiment on A549 it was 16 µg/mL (≈ 45.4 µM); with MCF7, over 20 µg/mL; in the experiment on HCT-8, 15 µg/mL (≈ 42.6 µM); in the experiment with PC-3, 18 µg/mL (≈ 51.1 µM). In addition, the “Ratio ED50” value in experiment [3] is on record as 460.

On to `CCC1=C(O)c2c(oc(-c3ccccc3C)cc2=O)C(CC)(CC)C1=O` [6,8,8-TRIETHYL-2-METHYL DESMOSDUMOTIN B], for which the EC50 in the experiment with KB [1] worked out at 18 µg/mL (≈ 51.1 µM); in experiment [2], 0.1 µg/mL (≈ 0.284 µM).

As for `CCC1=C(O)c2c(oc(-c3ccccc3)cc2=O)C(CC)(CC)C1=O` [6,8,8-TRIETHYL DESMOSDUMOTIN B], the EC50 is over 80 µg/mL in the experiment on KB [1], 0.36 µg/mL (≈ 1.06 µM) in experiment [2] and over 20 µg/mL in the experiment on MCF7. For the same compound, in experiment [3], the “Ratio ED50” value is reported as over 222. For the same compound, the result in the experiment with A549, with HCT-8 and with PC-3 was inactive.

On to `CC1=C(O)c2c(oc(-c3ccccc3C)cc2=O)C(C)(C)C1=O` [2-METHYL DESMOSDUMOTIN B], for which the EC50 stood at 37.3 µg/mL (≈ 120 µM) with KB [1] and 1.75 µg/mL (≈ 5.64 µM) in experiment [2]. Further, the “Ratio ED50” value in experiment [3] is given as 21.3.

For `CCCC1=C(OC)C(CCC)(CCC)C2OC(c3ccccc3)=CC(=O)C2=C1O` (configuration not stated) [6,8,8-TRIPROPYL-7-METHOXY DESMOSDUMOTIN B], the EC50 in the experiment on KB [1] was determined as 8.5 µg/mL (≈ 21.4 µM); in experiment [2] it was 7 µg/mL (≈ 17.7 µM). In experiment [3], the “Ratio ED50” value was found to be 1.2.

As to `CCC1=C(O)c2c(oc(-c3ccc(CC)cc3)cc2=O)C(CC)(CC)C1=O` [6,8,8-TRIETHYL-4-ETHYL DESMOSDUMOTIN B], the EC50 was 8 µg/mL (≈ 21.8 µM) with KB [1] and 0.025 µg/mL (≈ 0.0682 µM) in experiment [2]. In experiment [3], the “Ratio ED50” value came to 320.

In the case of `CCCC1=C(O)c2c(oc(-c3ccccc3)cc2=O)C(CCC)(CCC)C1=O` [6,8,8-TRIPROPYL DESMOSDUMOTIN B], the figures for the EC50 (in the experiment on KB [1]; in experiment [2]) were 4 µg/mL (≈ 10.5 µM) and 0.63 µg/mL (≈ 1.66 µM), respectively. The “Ratio ED50” value in experiment [3] is 6.4.

Consider `CC1=C(O)c2c(oc(-c3cc(C)cc(C)c3)cc2=O)C(C)(C)C1=O` [3,5-DIMETHYL DESMOSDUMOTIN B], for which the EC50 was 53 µg/mL (≈ 164 µM) in the experiment with KB [1] and 2.91 µg/mL (≈ 8.97 µM) in experiment [2]. In addition, the “Ratio ED50” value in experiment [3] came out at 18.2.

Take `CC1=C(O)C(C)(C)c2oc(-c3ccccc3)cc(=O)c2C1=O` [DESMOTUMOTIN B]: the EC50 in the experiment with KB [1] is over 40 µg/mL; in experiment [2] it was 2 µg/mL (≈ 6.75 µM); in the experiment on A549 it was over 20 µg/mL; with MCF7 it was over 20 µg/mL. Further, in experiment [3], the “Ratio ED50” value is on record as over 20. Further, the outcome in the experiment on HCT-8 and in the experiment on PC-3 was inactive.

As to `CC1=C(O)c2c(oc(-c3c(C)cc(C)cc3C)cc2=O)C(C)(C)C1=O` [2,4,6-TRIMETHYL DESMOSDUMOTIN B], the EC50 in experiment [2] came to 5.82 µg/mL (≈ 17.2 µM). In the experiment on KB [4], this compound registered an Activity of under 50%. The “Ratio ED50” value in experiment [3] is over 3.4.

Take `CCc1ccc(-c2cc(=O)c3c(O)c(CC)c(O)c(CC)c3o2)cc1`: the EC50 in the experiment on KB [1] was over 20 µg/mL; in experiment [2], 5 µg/mL (≈ 14.8 µM). Also, the “Ratio ED50” value in experiment [3] was over 4.

`CCC1=C(O)c2c(oc(-c3cc4ccccc4c4ccccc34)cc2=O)C(CC)(CC)C1=O` [6,8,8-TRIETHYL-2-(PHENANTHREN-9-YL) DESMOSDUMOTIN B]: the EC50 with KB [1] turned out to be 5 µg/mL (≈ 11.4 µM); in experiment [2], 4.3 µg/mL (≈ 9.81 µM); in the experiment with A549, 8 µg/mL (≈ 18.2 µM); in the experiment with MCF7, 4 µg/mL (≈ 9.12 µM); in the experiment on HCT-8, 5.6 µg/mL (≈ 12.8 µM); in the experiment on PC-3, 6 µg/mL (≈ 13.7 µM). In addition, the “Ratio ED50” value in experiment [3] stood at 1.2.

For the compound `CC1=C(O)c2c(oc(-c3ccc(C)cc3)cc2=O)C(C)(C)C1=O` [4-METHYL DESMOSDUMOTIN B], the EC50 came to 22.5 µg/mL (≈ 72.6 µM) in the experiment with KB [1] and 1.09 µg/mL (≈ 3.51 µM) in experiment [2]. Besides, the “Ratio ED50” value in experiment [3] was 20.7.

In the case of `CC[C@]1(O)C[C@H]2CN(CCc3c([nH]c4ccccc34)[C@@](C(=O)OC)(c3cc4c(cc3OC)N(C=O)[C@H]3[C@@](O)(C(=O)OC)[C@H](OC(C)=O)[C@]5(CC)C=CCN6CC[C@]43[C@@H]65)C2)C1` [VINCRISTINE], the EC50 in the experiment with KB [1] stood at 0.015 µg/mL (≈ 0.0182 µM); in experiment [2], 7 µg/mL (≈ 8.49 µM); in the experiment with A549, 0.004 µg/mL (≈ 0.00485 µM); with MCF7 it was 0.01 µg/mL (≈ 0.0121 µM); with HCT-8 it was 0.02 µg/mL (≈ 0.0242 µM); in the experiment on PC-3, 0.01 µg/mL (≈ 0.0121 µM). Further, in experiment [3], the “Ratio ED50” value is 0.002.

Take `CCC1=C(OC)C(CC)(CC)C2OC(c3ccccc3)=CC(=O)C2=C1O` (configuration not stated) [6,8,8-TRIETHYL-7-METHOXY DESMOSDUMOTIN B]: the results for the EC50 (with KB [1]; in experiment [2]) were 20 µg/mL (≈ 56.4 µM) and 15.5 µg/mL (≈ 43.7 µM), respectively. Moreover, the “Ratio ED50” value in experiment [3] is recorded as 1.3.

In the case of `COC1=C(C)C(O)=C2C(=O)C=C(c3ccccc3)OC2C1(C)C` (configuration not stated), the EC50 with KB [1] came to 38.5 µg/mL (≈ 123 µM); in experiment [2] it was 23 µg/mL (≈ 73.6 µM). The “Ratio ED50” value in experiment [3] was 1.7.
